Data: PMC8153786 (ACS Omega, 2021)
Read-outs that look alike come from different tables or passages of the source.

Columns and labels:
[1] = tested on: bovine serum albumin; settings: BSA–flavonol interactions ref 69; cited from earlier work
[2] = target: T1, mCCL2-WT (Mus musculus, UniProt P10148); assay: Flavonol fluorescence quenching titration of mCCL2-WT; assay type: binding, murine; settings: for quenching constant (Kq) / number of binding sites: mCCL2-WT; for quenching constant (Kq): Stern–Volmer, 25 °C, 50 μM protein; for number of binding sites: double-logarithmic plot
Method in brief: (§1)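 Each CCL2 variant (WT dimer or monomer, E. coli BL21(DE3)-expressed) was held at 50 μM and titrated with 10–100 μM flavonol from a 20 mM DMSO stock, at 25 °C. Trp W59 was excited at 295 nm and emission read at 300–450 nm, slits 5 nm. Buffer-only additions served as controls; runs in triplicate. Ksv and Kq came from Stern–Volmer analysis; Ka and n from a double-logarithmic plot, nonlinear regression and Scatchard analysis.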

[3] = target: hCCL2-WT (Homo sapiens, UniProt P13500); assay: Flavonol fluorescence quenching titration of hCCL2-WT; assay type: binding; settings: for quenching constant (Kq) / number of binding sites: hCCL2-WT; for quenching constant (Kq): Stern–Volmer, 25 °C, 50 μM protein; for number of binding sites: double-logarithmic plot
Method in brief: as §1

[4] = target: mCCL2-M (Mus musculus, UniProt P10148, P31A); assay: Flavonol fluorescence quenching titration of mCCL2 monomer; assay type: binding, murine; settings: for quenching constant (Kq): Stern–Volmer, 50 μM protein
Method in brief: as §1

[5] = target: hCCL2-M (Homo sapiens, UniProt P13500, P31A); assay: Flavonol fluorescence quenching titration of hCCL2 monomer; assay type: binding; settings: for quenching constant (Kq) / number of binding sites: hCCL2-M (monomer); for quenching constant (Kq): Stern–Volmer, 25 °C, 50 μM protein; for number of binding sites: double-logarithmic plot
Method in brief: as §1

[6] = target: T1, mCCL2-WT; assay: 1H–15N HSQC NMR titration, chemical shift perturbation; assay type: binding, murine; settings: mCCL2-WT 100 μM, protein/flavonol 1:5, comparison among the three flavonols
Method in brief: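 15N-labelled WT murine protein, expressed in E. coli BL21(DE3), at 100 μM in 50 mM Na2HPO4/50 mM NaCl, pH 6.0. 1H–15N HSQC spectra recorded at 500 MHz and 25 °C. Flavonol from a 20 mM DMSO stock was added stepwise up to protein/ligand 1:5. Per-residue CSP was calculated from combined ΔδH and ΔδN.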

[7] = tested on: canine distemper virus; settings: comparison with morin ref 67; cited from earlier work
[8] = mCCL2-M (monomer), double-logarithmic plot

Chain of hCCL2-WT (P13500 24-99): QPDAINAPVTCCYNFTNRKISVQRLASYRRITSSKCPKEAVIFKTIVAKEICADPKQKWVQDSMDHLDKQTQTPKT
Chain of hCCL2-M (P13500 24-99 P31A): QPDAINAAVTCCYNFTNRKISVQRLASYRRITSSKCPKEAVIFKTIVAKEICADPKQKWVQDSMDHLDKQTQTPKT
Chain of mCCL2-M (P10148 24-148 P31A): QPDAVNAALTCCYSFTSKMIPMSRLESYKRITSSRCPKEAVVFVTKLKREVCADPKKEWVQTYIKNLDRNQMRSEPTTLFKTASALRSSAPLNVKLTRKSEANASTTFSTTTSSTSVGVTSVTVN
T1 sequence (P10148 24-148): as the sequence (P10148 24-148 P31A) above, with A8P counted along it

## O=c1c(O)c(-c2ccccc2)oc2cc(O)cc(O)c12 [galangin, reference compound]
[1]
  binding constants (Ka): 643000 L/mol

## O=c1c(O)c(-c2ccc(O)cc2)oc2cc(O)cc(O)c12 [kaempferol, 3,5,7-trihydroxy-2-(4-hydroxyphenyl)chromen-4-one]
[2]
  Kd: 24 ± 6 µM
  quenching constant (Kq): 5.0 × 10^12 m^–1 s^–1
  number of binding sites: 1.1 ± 0.2
[3]
  Kd: 26 ± 5 µM
  quenching constant (Kq): 5.2 × 10^12 m^–1 s^–1
  number of binding sites: 1.1 ± 0.1
[4]
  Kd: 26 ± 5 µM
[4]; mCCL2-M (monomer), 25 °C
  quenching constant (Kq): 5.1 × 10^12 m^–1 s^–1
[5]
  Kd: 25 ± 4 µM
  quenching constant (Kq): 5.3 × 10^12 m^–1 s^–1
  number of binding sites: 1.1 ± 0.1
[6]
  perturbation of resonances in CSP maps: the least
[1]
  binding constants (Ka): 2.57e+06 L/mol

## O=c1c(O)c(-c2cc(O)c(O)c(O)c2)oc2cc(O)cc(O)c12 [myricetin, 3,5,7-trihydroxy-2-(3,4,5-trihydroxyphenyl)chromen-4-one]
[2]
  Kd: 0.42 ± 0.03 µM
  quenching constant (Kq): 6.1 × 10^12 m^–1 s^–1
  number of binding sites: 1.1 ± 0.2
[3]
  Kd: 0.38 ± 0.04 µM
  quenching constant (Kq): 5.8 × 10^12 m^–1 s^–1
  number of binding sites: 1.3 ± 0.2
[4]; dissociation constant (Kd), mCCL2-M (monomer), double-logarithmic plot, 25 °C
  Kd: 0.4 ± 0.03 µM
[4]; mCCL2-M (monomer), 25 °C
  quenching constant (Kq): 6.3 × 10^12 m^–1 s^–1
[4]; [8]
  number of binding sites: 1.2 ± 0.1
[5]
  Kd: 0.43 ± 0.02 µM
  quenching constant (Kq): 6.2 × 10^12 m^–1 s^–1
  number of binding sites: 1.2 ± 0.2
[6]
  perturbation of resonances in CSP maps: largest perturbation of resonances
[1]
  binding constants (Ka): 4.9e+08 L/mol

## O=c1c(O)c(-c2ccc(O)c(O)c2)oc2cc(O)cc(O)c12 [quercetin, 2-(3,4-dihydroxyphenyl)-3,5,7-trihydroxychromen-4-one]
[2]
  Kd: 3.9 ± 0.5 µM
  quenching constant (Kq): 4.3 × 10^12 m^–1 s^–1
  number of binding sites: 1.2 ± 0.2
[3]
  Kd: 3.5 ± 0.7 µM
  quenching constant (Kq): 4.2 × 10^12 m^–1 s^–1
  number of binding sites: 1.1 ± 0.1
[4]
  Kd: 3.7 ± 0.4 µM
[4]; mCCL2-M (monomer), 25 °C
  quenching constant (Kq): 5.7 × 10^12 m^–1 s^–1
[4]; [8]
  number of binding sites: 1.1 ± 0.2
[5]
  Kd: 3.6 ± 0.5 µM
  quenching constant (Kq): 5.4 × 10^12 m^–1 s^–1
  number of binding sites: 1.2 ± 0.1
[1]
  binding constants (Ka): 3.65e+07 L/mol
[7]
  inhibitory activity: higher inhibitory activity than morin
